Reference: ChEMBL document CHEMBL1938293, “Molecular drug-organiser: synthesis, characterization and biological evaluation of penicillin V and/or nalidixic acid calixarene-based podands” (2011)
The source made the active and inactive calls. No cut-off for these calls is given here.

How the values were obtained:
Escherichia coli [1] = experiment: Antibacterial activity against Escherichia coli ATCC 25922 at 3.25 mg/mL after 24 hrs by disk diffusion assay; type: functional, organism-based
How it was run: (§1)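 Disk diffusion on Mueller–Hinton agar per CLSI recommendations. Sterile 6 mm cellulose disks were impregnated with 20 μL of the DMSO solution at the stated concentration. Plates were incubated at 37 °C and growth-inhibition zone diameters were read at 24 h. Disks carrying DMSO alone served as solvent control.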

Pseudomonas aeruginosa [2] = experiment: Antibacterial activity against Pseudomonas aeruginosa ATCC 27853 at 3.25 mg/mL after 24 hrs by disk diffusion assay; type: functional, organism-based; how it was run: as §1
Staphylococcus aureus [3] = experiment: Antibacterial activity against Staphylococcus aureus ATCC 29213 at 3.25 mg/mL after 24 hrs by disk diffusion assay; type: functional, organism-based; how it was run: as §1
Enterococcus faecalis [4] = experiment: Antibacterial activity against Enterococcus faecalis ATCC 29212 at 3.25 mg/mL after 24 hrs by disk diffusion assay; type: functional, organism-based; how it was run: as §1
Staphylococcus aureus [5] = experiment: Antibacterial activity against Staphylococcus aureus ATCC 25923 at 3.25 mg/mL after 24 hrs by disk diffusion assay; type: functional, organism-based; how it was run: as §1
Escherichia coli [6] = experiment: Antibacterial activity against Escherichia coli ATCC 25922 at 1.88 mg/mL after 24 hrs by disk diffusion assay; type: functional, organism-based
How it was run: (§2)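 Disk diffusion on Mueller–Hinton agar, run per CLSI recommendations. Sterile 6 mm cellulose disks each carried 20 μL of a DMSO solution. Reference drugs were dosed to equal the maximum amount releasable from the calixarene podands. Disks with DMSO alone served as solvent controls. Plates were incubated at 37 °C, and growth-inhibition zone diameter (mm) was read at 24 h.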

Enterococcus faecalis [7] = experiment: Antibacterial activity against Enterococcus faecalis ATCC 29212 at 1.88 mg/mL after 24 hrs by disk diffusion assay; type: functional, organism-based; how it was run: as §2
Staphylococcus aureus [8] = experiment: Antibacterial activity against Staphylococcus aureus ATCC 29213 at 1.88 mg/mL after 24 hrs by disk diffusion assay; type: functional, organism-based; how it was run: as §2
Staphylococcus aureus [9] = experiment: Antibacterial activity against Staphylococcus aureus ATCC 25923 at 1.88 mg/mL after 24 hrs by disk diffusion assay; type: functional, organism-based; how it was run: as §2
Pseudomonas aeruginosa [10] = experiment: Antibacterial activity against Pseudomonas aeruginosa ATCC 27853 at 1.88 mg/mL after 24 hrs by disk diffusion assay; type: functional, organism-based; how it was run: as §2
Escherichia coli [11] = experiment: Antibacterial activity against Escherichia coli ATCC 25922 at 5.8 mg/mL after 24 hrs by disk diffusion assay; type: functional, organism-based; how it was run: as §1
Staphylococcus aureus [12] = experiment: Antibacterial activity against Staphylococcus aureus ATCC 25923 at 2.53 mg/mL after 24 hrs by disk diffusion assay; type: functional, organism-based; how it was run: as §1
Staphylococcus aureus [13] = experiment: Antibacterial activity against Staphylococcus aureus ATCC 29213 at 5.8 mg/mL after 24 hrs by disk diffusion assay; type: functional, organism-based; how it was run: as §1
Staphylococcus aureus [14] = experiment: Antibacterial activity against Staphylococcus aureus ATCC 25923 at 5.8 mg/mL after 24 hrs by disk diffusion assay; type: functional, organism-based; how it was run: as §1
Enterococcus faecalis [15] = experiment: Antibacterial activity against Enterococcus faecalis ATCC 29212 at 2.53 mg/mL after 24 hrs by disk diffusion assay; type: functional, organism-based; how it was run: as §1
Pseudomonas aeruginosa [16] = experiment: Antibacterial activity against Pseudomonas aeruginosa ATCC 27853 at 2.53 mg/mL after 24 hrs by disk diffusion assay; type: functional, organism-based; how it was run: as §1
Escherichia coli [17] = experiment: Antibacterial activity against Escherichia coli ATCC 25922 at 2.53 mg/mL after 24 hrs by disk diffusion assay; type: functional, organism-based; how it was run: as §1
Staphylococcus aureus [18] = experiment: Antibacterial activity against Staphylococcus aureus ATCC 29213 at 2.53 mg/mL after 24 hrs by disk diffusion assay; type: functional, organism-based; how it was run: as §1
Enterococcus faecalis [19] = experiment: Antibacterial activity against Enterococcus faecalis ATCC 29212 at 5.8 mg/mL after 24 hrs by disk diffusion assay; type: functional, organism-based; how it was run: as §1
Staphylococcus aureus [20] = experiment: Antibacterial activity against Staphylococcus aureus ATCC 29213 at 5 mg/mL after 24 hrs by disk diffusion assay; type: functional, organism-based; how it was run: as §1
Pseudomonas aeruginosa [21] = experiment: Antibacterial activity against Pseudomonas aeruginosa ATCC 27853 at 5 mg/mL after 24 hrs by disk diffusion assay; type: functional, organism-based; how it was run: as §1
Staphylococcus aureus [22] = experiment: Antibacterial activity against Staphylococcus aureus ATCC 25923 at 5 mg/mL after 24 hrs by disk diffusion assay; type: functional, organism-based; how it was run: as §1
Enterococcus faecalis [23] = experiment: Antibacterial activity against Enterococcus faecalis ATCC 29212 at 5 mg/mL after 24 hrs by disk diffusion assay; type: functional, organism-based; how it was run: as §1
Escherichia coli [24] = experiment: Antibacterial activity against Escherichia coli ATCC 25922 at 5 mg/mL after 24 hrs by disk diffusion assay; type: functional, organism-based; how it was run: as §1
Staphylococcus aureus [25] = experiment: Antibacterial activity against Staphylococcus aureus ATCC 29213 at 2.83 mg/mL after 24 hrs by disk diffusion assay; type: functional, organism-based; how it was run: as §1
Staphylococcus aureus [26] = experiment: Antibacterial activity against Staphylococcus aureus ATCC 25923 at 1.25 mg/mL after 24 hrs by disk diffusion assay; type: functional, organism-based; how it was run: as §1
Enterococcus faecalis [27] = experiment: Antibacterial activity against Enterococcus faecalis ATCC 29212 at 1.25 mg/mL after 24 hrs by disk diffusion assay; type: functional, organism-based; how it was run: as §1
Enterococcus faecalis [28] = experiment: Antibacterial activity against Enterococcus faecalis ATCC 29212 at 2.83 mg/mL after 24 hrs by disk diffusion assay; type: functional, organism-based; how it was run: as §1
Pseudomonas aeruginosa [29] = experiment: Antibacterial activity against Pseudomonas aeruginosa ATCC 27853 at 2.83 mg/mL after 24 hrs by disk diffusion assay; type: functional, organism-based; how it was run: as §1
Escherichia coli [30] = experiment: Antibacterial activity against Escherichia coli ATCC 25922 at 2.83 mg/mL after 24 hrs by disk diffusion assay; type: functional, organism-based; how it was run: as §1
Staphylococcus aureus [31] = experiment: Antibacterial activity against Staphylococcus aureus ATCC 25923 at 2.83 mg/mL after 24 hrs by disk diffusion assay; type: functional, organism-based; how it was run: as §1
Staphylococcus aureus [32] = experiment: Antibacterial activity against Staphylococcus aureus ATCC 29213 at 1.25 mg/mL after 24 hrs by disk diffusion assay; type: functional, organism-based; how it was run: as §1
Enterococcus faecalis [33] = experiment: Antibacterial activity against Enterococcus faecalis ATCC 29212 at 10 mg/mL after 24 hrs by disk diffusion assay; type: functional, organism-based; how it was run: as §1
Escherichia coli [34] = experiment: Antibacterial activity against Escherichia coli ATCC 25922 at 10 mg/mL after 24 hrs by disk diffusion assay; type: functional, organism-based; how it was run: as §1
Staphylococcus aureus [35] = experiment: Antibacterial activity against Staphylococcus aureus ATCC 25923 at 10 mg/mL after 24 hrs by disk diffusion assay; type: functional; conditions: ATCC 25923, 24 h, read-out: DIZ; how it was run: as §1
Staphylococcus aureus [36] = experiment: Antibacterial activity against Staphylococcus aureus ATCC 25923 at 10 mg/mL 1 month old compound stored at 4 degree C after 24 hrs by disk diffusion assay; type: functional; conditions: ATCC 25923, 24 h, read-out: DIZ
How it was run: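 Disk diffusion on Mueller–Hinton agar per CLSI recommendations. The DMSO solution had been stored 1 month at 4 °C before use and was compared with a freshly prepared solution. Sterile 6 mm cellulose disks were impregnated with 20 μL. Plates were incubated at 37 °C and inhibition zone diameter was read at 24 h.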

Staphylococcus aureus [37] = experiment: Antibacterial activity against Staphylococcus aureus ATCC 29213 at 10 mg/mL after 24 hrs by disk diffusion assay; type: functional, organism-based; how it was run: as §1
Staphylococcus aureus [38] = experiment: Antibacterial activity against Staphylococcus aureus ATCC 25923 at 10 mg/mL freshly prepared compound after 24 hrs by disk diffusion assay; type: functional; how it was run: as §1

For CC(C)(C)c1cc2c(O)c(c1)Cc1cc(C(C)(C)C)cc(c1OCCCO)Cc1cc(C(C)(C)C)cc(c1O)Cc1cc(C(C)(C)C)cc(c1OCCCO)C2, which Activity (Escherichia coli [1]) is on record?
The Activity was “inactive”.

What about the Activity (Pseudomonas aeruginosa [2]) of the same compound?
The Activity was “inactive”.

What about the Activity (Staphylococcus aureus [3]) of the same compound?
The Activity was “inactive”.

What about the Activity (Enterococcus faecalis [4]) of the same compound?
Its Activity is “inactive”.

And the Activity (Staphylococcus aureus [5])?
Its Activity is “inactive”.

Which Activity (Escherichia coli [6]) does the source give for CCn1cc(C(=O)O)c(=O)c2ccc(C)nc21 here?
The Activity was “Active”.

And the Activity (Enterococcus faecalis [7])?
The Activity was “inactive”.

What about the Activity (Staphylococcus aureus [8]) of the same compound?
Its Activity is “Active”.

What about the Activity (Staphylococcus aureus [9]) of the same compound?
Its Activity is “Active”.

And the Activity (Pseudomonas aeruginosa [10])?
The Activity was “inactive”.

Which Activity (Escherichia coli [11]) does the source give for CC(C)(C)c1cc2c(O)c(c1)Cc1cc(C(C)(C)C)cc(c1OCCCOC(=O)[C@@H]1N3C(=O)[C@@H](NC(=O)COc4ccccc4)[C@H]3SC1(C)C)Cc1cc(C(C)(C)C)cc(c1O)Cc1cc(C(C)(C)C)cc(c1OCCCOC(=O)[C@@H]1N3C(=O)[C@@H](NC(=O)COc4ccccc4)[C@H]3SC1(C)C)C2 here?
Its Activity is “inactive”.

And the Activity (Staphylococcus aureus [12])?
The Activity was “inactive”.

And the Activity (Staphylococcus aureus [13])?
The Activity was “inactive”.

And the Activity (Staphylococcus aureus [14])?
The Activity was “Active”.

What about the Activity (Enterococcus faecalis [15]) of the same compound?
The Activity was “inactive”.

What about the Activity (Pseudomonas aeruginosa [16]) of the same compound?
The Activity was “inactive”.

What about the Activity (Escherichia coli [17]) of the same compound?
The Activity was “inactive”.

What about the Activity (Staphylococcus aureus [18]) of the same compound?
The Activity was “inactive”.

What about the Activity (Enterococcus faecalis [19]) of the same compound?
Its Activity is “inactive”.

With CCn1cc(C(=O)OCCCOc2c3cc(C(C)(C)C)cc2Cc2cc(C(C)(C)C)cc(c2O)Cc2cc(C(C)(C)C)cc(c2OCCCOC(=O)c2cn(CC)c4nc(C)ccc4c2=O)Cc2cc(C(C)(C)C)cc(c2O)C3)c(=O)c2ccc(C)nc21 as the compound, how does the Activity (Staphylococcus aureus [20]) read?
Its Activity is “inactive”.

And the Activity (Pseudomonas aeruginosa [21])?
The Activity was “inactive”.

What about the Activity (Staphylococcus aureus [22]) of the same compound?
The Activity was “inactive”.

And the Activity (Enterococcus faecalis [23])?
Its Activity is “inactive”.

What about the Activity (Escherichia coli [24]) of the same compound?
Its Activity is “inactive”.

For CC1(C)S[C@@H]2[C@H](NC(=O)COc3ccccc3)C(=O)N2[C@H]1C(=O)O, which Activity (Staphylococcus aureus [25]) is on record?
The Activity was “Active”.

What about the Activity (Staphylococcus aureus [26]) of the same compound?
The Activity was “Active”.

And the Activity (Enterococcus faecalis [27])?
Its Activity is “Active”.

What about the Activity (Enterococcus faecalis [28]) of the same compound?
The Activity was “inactive”.

What about the Activity (Pseudomonas aeruginosa [29]) of the same compound?
Its Activity is “inactive”.

What about the Activity (Escherichia coli [30]) of the same compound?
Its Activity is “inactive”.

And the Activity (Staphylococcus aureus [31])?
Its Activity is “Active”.

And the Activity (Staphylococcus aureus [32])?
Its Activity is “Active”.

How did the Activity (Enterococcus faecalis [33]) turn out when CCn1cc(C(=O)OCCCOc2c3cc(C(C)(C)C)cc2Cc2cc(C(C)(C)C)cc(c2O)Cc2cc(C(C)(C)C)cc(c2OCCCOC(=O)[C@@H]2N4C(=O)[C@@H](NC(=O)COc5ccccc5)[C@H]4SC2(C)C)Cc2cc(C(C)(C)C)cc(c2O)C3)c(=O)c2ccc(C)nc21 was run?
Its Activity is “inactive”.

What about the Activity (Escherichia coli [34]) of the same compound?
Its Activity is “inactive”.

And the zone of inhibition at 10000 µg/mL (Staphylococcus aureus [35])?
The zone of inhibition at 10000 µg/mL was 31.5 mm.

What about the zone of inhibition at 10000 µg/mL (Staphylococcus aureus [36]) of the same compound?
The zone of inhibition at 10000 µg/mL was 35 mm.

What about the Activity (Staphylococcus aureus [37]) of the same compound?
The Activity was “inactive”.

And the “diameter of the inhibition zone (DIZ)” value (Staphylococcus aureus [38])?
Its value is 30 mm.
